pIC50, pKi: −log10 of the molar value. Calls of active or inactive are those of the source. No cut-off for these calls is given here.

Chain of Metabotropic glutamate receptor 5 (Homo sapiens, UniProt P41594) (P41594 whole entry): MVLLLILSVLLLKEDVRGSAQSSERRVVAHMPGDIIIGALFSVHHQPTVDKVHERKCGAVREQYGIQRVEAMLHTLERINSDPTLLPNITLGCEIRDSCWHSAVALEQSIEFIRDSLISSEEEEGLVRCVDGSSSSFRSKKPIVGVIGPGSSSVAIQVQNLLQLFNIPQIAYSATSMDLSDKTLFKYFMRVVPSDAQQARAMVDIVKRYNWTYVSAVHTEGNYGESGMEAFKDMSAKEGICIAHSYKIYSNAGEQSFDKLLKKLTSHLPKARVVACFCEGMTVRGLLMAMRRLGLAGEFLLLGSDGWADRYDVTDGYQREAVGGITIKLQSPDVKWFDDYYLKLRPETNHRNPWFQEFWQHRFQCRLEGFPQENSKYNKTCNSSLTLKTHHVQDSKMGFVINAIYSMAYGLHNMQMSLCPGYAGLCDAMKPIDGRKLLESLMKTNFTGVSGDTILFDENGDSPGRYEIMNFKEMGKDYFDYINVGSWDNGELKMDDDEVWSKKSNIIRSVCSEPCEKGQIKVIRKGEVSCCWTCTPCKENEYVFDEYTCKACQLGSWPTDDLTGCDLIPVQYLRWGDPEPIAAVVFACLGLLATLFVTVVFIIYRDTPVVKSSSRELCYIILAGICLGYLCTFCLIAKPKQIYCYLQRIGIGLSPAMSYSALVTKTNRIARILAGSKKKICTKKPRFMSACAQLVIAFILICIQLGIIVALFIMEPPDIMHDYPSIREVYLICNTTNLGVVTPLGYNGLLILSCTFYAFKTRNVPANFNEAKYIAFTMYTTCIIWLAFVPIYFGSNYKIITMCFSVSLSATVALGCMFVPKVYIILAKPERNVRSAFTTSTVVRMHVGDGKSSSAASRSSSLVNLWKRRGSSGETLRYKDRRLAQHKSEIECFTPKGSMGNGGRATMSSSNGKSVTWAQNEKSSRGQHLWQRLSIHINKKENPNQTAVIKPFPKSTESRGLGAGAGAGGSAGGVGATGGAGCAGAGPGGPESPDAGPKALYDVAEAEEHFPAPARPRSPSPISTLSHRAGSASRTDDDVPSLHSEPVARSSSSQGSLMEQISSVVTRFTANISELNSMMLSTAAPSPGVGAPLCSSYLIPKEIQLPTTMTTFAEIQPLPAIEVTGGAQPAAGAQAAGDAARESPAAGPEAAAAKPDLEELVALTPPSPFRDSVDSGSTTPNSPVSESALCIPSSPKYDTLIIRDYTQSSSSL

In one experiment the target is Metabotropic glutamate receptor 5 (Rattus norvegicus) (UniProt P31424). Put plainly: Activity in agonist-induced phosphoinositide hydrolysis in CHO cells expressing mGluR5a.
Chain of Metabotropic glutamate receptor 5 (Rattus norvegicus) (P31424 whole entry, looked up): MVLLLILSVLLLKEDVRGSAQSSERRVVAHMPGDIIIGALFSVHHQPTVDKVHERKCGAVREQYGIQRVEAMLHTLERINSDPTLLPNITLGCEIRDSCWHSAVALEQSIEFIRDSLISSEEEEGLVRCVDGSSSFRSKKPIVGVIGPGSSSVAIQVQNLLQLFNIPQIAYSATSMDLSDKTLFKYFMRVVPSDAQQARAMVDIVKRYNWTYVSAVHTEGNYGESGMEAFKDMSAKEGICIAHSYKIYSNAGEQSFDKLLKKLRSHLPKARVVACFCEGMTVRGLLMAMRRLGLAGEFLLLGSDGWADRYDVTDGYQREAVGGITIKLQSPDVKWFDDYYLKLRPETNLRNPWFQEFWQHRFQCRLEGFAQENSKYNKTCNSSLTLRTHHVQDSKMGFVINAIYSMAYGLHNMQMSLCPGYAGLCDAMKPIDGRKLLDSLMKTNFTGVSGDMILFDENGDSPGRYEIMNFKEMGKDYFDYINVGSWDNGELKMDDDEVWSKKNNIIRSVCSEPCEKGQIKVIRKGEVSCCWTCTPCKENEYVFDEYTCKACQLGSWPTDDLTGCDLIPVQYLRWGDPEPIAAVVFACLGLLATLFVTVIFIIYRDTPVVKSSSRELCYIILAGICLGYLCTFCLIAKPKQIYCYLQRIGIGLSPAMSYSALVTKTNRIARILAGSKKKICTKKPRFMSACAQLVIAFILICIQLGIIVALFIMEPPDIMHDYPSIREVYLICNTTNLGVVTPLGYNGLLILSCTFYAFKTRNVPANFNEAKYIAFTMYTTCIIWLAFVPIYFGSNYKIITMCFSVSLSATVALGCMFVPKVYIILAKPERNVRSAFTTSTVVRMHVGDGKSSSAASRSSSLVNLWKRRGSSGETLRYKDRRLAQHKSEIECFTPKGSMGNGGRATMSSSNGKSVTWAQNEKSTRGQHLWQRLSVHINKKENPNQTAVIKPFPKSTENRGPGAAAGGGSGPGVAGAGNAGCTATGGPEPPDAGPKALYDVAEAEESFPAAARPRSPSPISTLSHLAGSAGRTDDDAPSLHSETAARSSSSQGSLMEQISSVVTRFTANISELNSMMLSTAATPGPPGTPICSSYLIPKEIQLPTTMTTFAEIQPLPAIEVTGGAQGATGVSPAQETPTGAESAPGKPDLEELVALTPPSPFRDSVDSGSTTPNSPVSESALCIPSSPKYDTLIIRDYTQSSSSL
In turn, `C#Cc1ccc(C#Cc2csc(C)n2)cn1` showed a pIC50 of 5.53.
Still for that read-out and setting: the same measure for `COc1ccccc1C#Cc1csc(C)n1`: 7.44; for `Cc1nc(C#Cc2cnc3ccccc3c2)cs1`: < 5.00; for `Cc1nc(C#Cc2cncc(Br)c2)cs1`: 7.22.
`C#Cc1nc(C#Cc2cccc(F)c2)cs1` gave a negative-log IC50 (pIC50) of 5.53.
On the same count and under the same terms, next, `Cc1nc(C#Cc2cccnc2)co1`: < 5.00.
`OCC#Cc1nc(C#Cc2cccc(F)c2)cs1`: the pIC50 is < 5.00.
Same read-out and setting: the same measure for `Cc1nc(C(=O)Nc2cccnc2)cs1`: < 5.00.
`Cc1nc(C#Cc2ccc(-c3ccc(F)cc3)nc2)cs1`: the pIC50 was 7.99.
The compound `Cc1nc(C#Cc2ccccc2F)cs1` gave a pIC50 of 6.85.
As for `CCc1sc(C)nc1C#Cc1cccnc1`, the pIC50 is 5.91.
Still for that read-out and setting: the same measure for `Cc1nc(C#Cc2cccnc2)c(C)s1`: 6.16.
The same measure, in the same setting: the same measure for `COc1ccc(-c2cncc(C#Cc3csc(C)n3)c2)cc1`: 6.65.
Consider `O=C(Nc1nc(C#Cc2cccnc2)cs1)Nc1ccc(F)cc1F`, for which the pIC50 was < 5.00.
On to `Cc1nc(C#Cc2cccs2)cs1`, for which the pIC50 was 6.32.
As to `Cc1nc(C#Cc2ccc(F)cn2)cs1`, the pIC50 is 5.96.
On the same count and under the same terms, next, `Cc1nc(C#Cc2cccc(OC(F)(F)F)c2)cs1`: 6.58.
`C#Cc1ncccc1C#Cc1csc(C)n1` showed a pIC50 of 6.72.
Same read-out and setting: next, `Cc1nc(C(=O)Nc2cccc(F)c2)cs1`: < 5.00; `Cc1nc(C#Cc2cccnc2Cl)cs1`: 7.34; `Cc1nc(C#Cc2cncc(-c3ccc(F)cc3)c2)cs1`: 6.79.
On to `Fc1cccc(C#Cc2csc(Br)n2)c1`, for which the pIC50 was 6.28.
In the case of `Cc1nc(C#Cc2cccc(F)c2)cs1`, the pIC50 was 7.64.
Still for that read-out and setting: next, `Cc1nc(C#Cc2cccc(C#N)c2)cs1`: 9.03; `Cc1nc(/C=C/c2cccnc2)cs1`: 5.51.
Same read-out and setting: next, `COc1cccc(C#Cc2csc(C)n2)c1`: 7.31; `Cc1nc(C#Cc2ccc(F)nc2)cs1`: 6.08.
The same measure, in the same setting: the same measure for `Fc1cccc(C#Cc2csc(-c3cc(F)cc(F)c3)n2)c1`: < 5.00.
Regarding `Cc1nc(C#Cc2cccc(C(F)(F)F)c2)cs1`, the pIC50 is 6.38.
Take `Cc1nc(C#Cc2cccc(O)c2)cs1`: the pIC50 was 6.18.
Still for that read-out and setting: the same measure for `Cc1nc(C#Cc2cccc(F)c2)co1`: < 5.00.
`Cc1nc(C#Cc2ccc(OS(C)(=O)=O)nc2)cs1` showed a pIC50 of 5.63.
`Nc1nc(C#Cc2cccc(F)c2)cs1` had a pIC50 of 7.10.
Turning to `Nc1nc(C#Cc2cccnc2)cs1`, the pIC50 was 6.10.
On the same count and under the same terms, the same measure for `COC(=O)Nc1nc(C#Cc2cccnc2)cs1`: < 5.00; for `Cc1nc(C#Cc2ccc3nccnc3c2)cs1`: < 5.00; for `CC(=O)Nc1nc(C#Cc2cccnc2)cs1`: 5.72.
The compound `Cc1nc(C#Cc2cc(F)cc(F)c2)cs1` showed a pIC50 of 7.60.
The same measure, in the same setting: the same measure for `Cc1nc(C#Cc2cccc(C(N)=O)c2)cs1`: 6.00; for `Cc1nc(C#Cc2cncnc2)cs1`: 6.02; for `COc1ccc(C#Cc2csc(C)n2)cn1`: 6.37.
Still for that read-out and setting: the same measure for `Cc1nc(C#Cc2ccc3[nH]ccc3c2)cs1`: < 5.00.
The same measure, in the same setting: the same measure for `C=Cc1cncc(C#Cc2csc(C)n2)c1`: 8.70; for `COc1ncccc1C#Cc1csc(C)n1`: 6.64; for `Cc1nc(C#Cc2cccc(Cl)c2)cs1`: 6.89.
On to `Cc1nc(C#Cc2ccsc2)cs1`, for which the negative-log IC50 (pIC50) is 6.47.
Compound `Cc1nc(C#Cc2ccc(F)cc2)cs1` had a pIC50 of 5.53.
`Cc1nc(C#Cc2ccc(Cl)nc2)cs1`: the pIC50 was < 5.00.
The same measure, in the same setting: next, `C#Cc1cncc(C#Cc2csc(C)n2)c1`: 7.72; `Cc1nc(C#Cc2cccnc2OS(C)(=O)=O)cs1`: < 5.00; `Cc1nc(C#Cc2cncc(C#CCO)c2)cs1`: 7.16.
Same read-out and setting: the same measure for `Cc1nc(C#Cc2cnccn2)cs1`: 5.74; for `CC(=O)Nc1cccc(C#Cc2csc(C)n2)c1`: 5.69.
For `C(#Cc1csc(NCc2ccccc2)n1)c1cccnc1`, the pIC50 is < 5.00.
Same read-out and setting: next, `C=Cc1ccc(C#Cc2csc(C)n2)cn1`: < 5.00; `Cc1nc(C#Cc2cccnc2)c(-c2ccccc2)s1`: < 5.00.

Another experiment deals with Metabotropic glutamate receptor 5 (Rattus norvegicus, UniProt P31424). In words: Displacement of [3H]MPEP from mGluR5 in rat brain membranes. In kind it is cell membranes. In general terms: Loss of bound radioactivity is the signal in a displacement assay; it reports binding, not function.
Chain of Metabotropic glutamate receptor 5 (Rattus norvegicus, UniProt P31424) (P31424 whole entry): as the sequence (P31424 whole entry, looked up) above
The compound `Cc1nc(C#Cc2cccc(C#N)c2)cs1` showed a pKi of 9.60.
For `C=Cc1cncc(C#Cc2csc(C)n2)c1`, the pKi is 9.15.

The species named for the next experiment is Rattus norvegicus. In words: Ability to prevent reinstatement of cocaine-seeking behavior by environmental stimuli associated with cocaine availability in Wistar rat. It is filed as functional, organism-based. The method in brief:
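Adult male Wistar rats with jugular catheters trained to self-administer cocaine (0.25 mg/kg/infusion) under FR4 in daily 2 h sessions. Extinction continued until active-lever responding fell below 20% of baseline for 3 consecutive days. Cue-induced reinstatement was then tested 30 min after i.p. pretreatment with 5 or 10 mg/kg or vehicle (5% emulphor in saline). Active-lever responses were analysed by one-way ANOVA with Tukey tests.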
Turning to `Cc1nc(C#Cc2cccnc2)cs1`, the outcome was Active.

In a further experiment the target is Metabotropic glutamate receptor 5 (Homo sapiens, UniProt P41594). Put plainly: Displacement of [3H]MPEP from cloned human mGluR5 transfected in HEK293-T cells. It is filed as cell-based. The method in brief:
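HEK293-T cells transiently transfected with cloned mGluR5 cDNA. Binding used 3.0 nM [3H]-MPEP with varying unlabeled ligand in 50 mM Tris-Cl, 0.9% NaCl, pH 7.4, incubated 90 min at 20 °C. Membranes were harvested on PEI-pretreated GF/C filters and counted by scintillation to obtain Ki.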
For `Cc1nc(C#Cc2cccc(C#N)c2)cs1`, the pKi was 9.43.
Same read-out and setting: next, `C=Cc1cncc(C#Cc2csc(C)n2)c1`: 9.00.

A word on the pIC50: it is −log10 of the IC50, conventionally taken in molar units. Read a low pIC50 as a large IC50. Broadly, the pKi is the negative decadic logarithm of the Ki, by convention in mol/L.

The values above are taken from ChEMBL document CHEMBL1149388, “Synthesis and structure-activity relationships of 3-[(2-methyl-1,3-thiazol-4-yl)ethynyl]pyridine analogues as potent, noncompetitive metabotropic glutamate receptor subtype 5 antagonists; search for cocaine medications” (J Med Chem, 2006).
